# Experiments:
# Format in all cases: ADME, organism-based
# [1] = Biodistribution in PC3 flu tumor of PSMA expressing human PC3 PIP and PSMA deficient human PC3 flu cells xenografted SCID mouse at 2 uCi, iv after 60 mins; details: in vivo, 1 h
# Summary of the method: (§1)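 Male SCID mice carried subcutaneous PSMA+ PC-3 PIP (left shoulder) and PC-3 flu (right shoulder) xenografts, 1-5 × 10^6 cells in HBSS, and were used at 3-5 mm tumor diameter. Tail-vein injection of 2 µCi radioligand; four mice per time point, killed by cervical dislocation. %ID/g from a standard dilution of the dose, decay-corrected, mean ± SD; PIP tumor:organ ratios.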
# [2] = Biodistribution in small intestine of PSMA expressing human PC3 PIP and PSMA deficient human PC3 flu cells xenografted SCID mouse at 2 uCi, iv after 60 mins; details: in vivo, 1 h; summary of the method: as §1
# [3] = Biodistribution in PC3 PIP tumor of PSMA expressing human PC3 PIP and PSMA deficient human PC3 flu cells xenografted SCID mouse at 2 uCi, iv after 60 mins; details: in vivo, 1 h
# [4] = Ratio of drug level in tumor to stomach of human PSMA expressing PC3 PIP and PSMA deficient human PC3 flu cells xenografted SCID mouse at 2 uCi, iv after 30 mins; details: in vivo, 0.5 h
# Summary of the method: (§2)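 Male SCID mice carried subcutaneous xenografts: PSMA+ PC-3 PIP behind the left shoulder and PSMA− PC-3 flu behind the right, 1–5 × 10^6 cells in HBSS. Mice were used at 3–5 mm tumor diameter. 2 μCi was given by tail vein, and 4 mice per time point were killed by cervical dislocation. %ID/g came from a standard dilution of the dose, decay-corrected. Ratio is PIP tumor %ID/g to organ %ID/g.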
# [5] = Ratio of drug level in tumor to blood of human PSMA expressing PC3 PIP and PSMA deficient human PC3 flu cells xenografted SCID mouse at 2 uCi, iv after 2 hrs
# Summary of the method: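 Male SCID mice carried subcutaneous xenografts of PSMA+ PC-3 PIP cells behind the left shoulder and PSMA− PC-3 flu cells behind the right (1–5 × 10^6 cells in HBSS), used at a tumour diameter of 3–5 mm. Each mouse received 2 μCi of radioiodinated tracer via the tail vein. Tissues were harvested at each time point for %ID/g against a standard dilution of the dose, decay-corrected. Ratios are PIP tumour:organ.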
# [6] = Ratio of drug level in tumor to liver of human PSMA expressing PC3 PIP and PSMA deficient human PC3 flu cells xenografted SCID mouse at 2 uCi, iv after 5 hrs; details: in vivo; summary of the method: as §1
# [7] = Ratio of drug level in tumor to spleen of human PSMA expressing PC3 PIP and PSMA deficient human PC3 flu cells xenografted SCID mouse at 2 uCi, iv after 2 hrs; details: in vivo; summary of the method: as §2
# [8] = tested on: Spleen; experiment: Biodistribution in spleen of PSMA expressing human PC3 PIP and PSMA deficient human PC3 flu cells xenografted SCID mouse at 2 uCi, iv after 2 hrs; details: in vivo
# [9] = Ratio of drug level in tumor to liver of human PSMA expressing PC3 PIP and PSMA deficient human PC3 flu cells xenografted SCID mouse at 2 uCi, iv after 60 mins; details: in vivo, 1 h; summary of the method: as §1
# [10] = Biodistribution in small intestine of PSMA expressing human PC3 PIP and PSMA deficient human PC3 flu cells xenografted SCID mouse at 2 uCi, iv after 2 hrs; details: in vivo; summary of the method: as §1
# [11] = tested on: Liver; experiment: Biodistribution in liver of PSMA expressing human PC3 PIP and PSMA deficient human PC3 flu cells xenografted SCID mouse at 2 uCi, iv after 30 mins; details: in vivo, 0.5 h
# [12] = Ratio of drug level in tumor to kidney of human PSMA expressing PC3 PIP and PSMA deficient human PC3 flu cells xenografted SCID mouse at 2 uCi, iv after 5 hrs; details: in vivo; summary of the method: as §1
# [13] = Ratio of drug level in tumor to muscle of human PSMA expressing PC3 PIP and PSMA deficient human PC3 flu cells xenografted SCID mouse at 2 uCi, iv after 5 hrs; details: in vivo; summary of the method: as §1
# [14] = Ratio of drug level in tumor to liver of human PSMA expressing PC3 PIP and PSMA deficient human PC3 flu cells xenografted SCID mouse at 2 uCi, iv after 30 mins; details: in vivo, 0.5 h; summary of the method: as §1
# [15] = Ratio of drug level in tumor to muscle of human PSMA expressing PC3 PIP and PSMA deficient human PC3 flu cells xenografted SCID mouse at 2 uCi, iv after 2 hrs; details: in vivo; summary of the method: as §1
# [16] = tested on: Pancreas; experiment: Biodistribution in pancreas of PSMA expressing human PC3 PIP and PSMA deficient human PC3 flu cells xenografted SCID mouse at 2 uCi, iv after 60 mins; details: in vivo, 1 h
# [17] = Ratio of drug level in tumor to spleen of human PSMA expressing PC3 PIP and PSMA deficient human PC3 flu cells xenografted SCID mouse at 2 uCi, iv after 5 hrs; details: in vivo; summary of the method: as §2
# [18] = tested on: Blood; experiment: Biodistribution in blood of PSMA expressing human PC3 PIP and PSMA deficient human PC3 flu cells xenografted SCID mouse at 2 uCi, iv after 5 hrs; details: in vivo
# [19] = tested on: Muscle tissue; experiment: Biodistribution in muscle of PSMA expressing human PC3 PIP and PSMA deficient human PC3 flu cells xenografted SCID mouse at 2 uCi, iv after 2 hrs; details: in vivo
smiles,measurement,setting,value
O=C(O)CC[C@H](NC(=O)N[C@@H](CCCCNC(=O)c1ccc([18F])cc1)C(=O)O)C(=O)O,Drug uptake,[1],0.3 % ID/g
same,Drug uptake,[2],0.6 % ID/g
same,Drug uptake,[3],6.4 % ID/g
same,Ratio,[4],11
same,Kp at 2 h,[5],9
same,Ratio,[6],3.5
same,Ratio,[7],1
same,Drug uptake,[8],4.4 % ID/g
same,Ratio,[9],1
same,Drug uptake,[10],0.3 % ID/g
same,Drug uptake,[11],8.7 % ID/g
same,Ratio,[12],0.3
same,Ratio,[13],35
same,Ratio,[14],1
same,Ratio,[15],19
same,Drug uptake,[16],0.3 % ID/g
same,Ratio,[17],3.5
same,Drug uptake,[18],0.03 % ID/g
same,Drug uptake,[19],0.2 % ID/g

# Reference: ChEMBL document CHEMBL1151761, “Radiohalogenated prostate-specific membrane antigen (PSMA)-based ureas as imaging agents for prostate cancer” (J Med Chem, 2008)
